From ChEMBL document CHEMBL2311295 (J Med Chem, 2013)

How the values were obtained:
HCT-116/VM46 [1] = experiment: Cytotoxicity against vinblastine-resistant human HCT116/VM46 cells after 72 hrs by phosphatase assay; format: functional, cell-based; details: HCT-116/VM46, 72 h
Method in brief: (§1)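 Cells diluted to 30,000 cells/mL in DMEM with 10% FBS and seeded into 96-well plates (100 μL per well), then grown 24 h at 37 °C under 5% CO2. Test agents were made as 1 mM DMSO stocks with 10-fold serial dilutions and tested at six concentrations over 0–1,000 nM or 0–10,000 nM, in duplicate, for 72 h. Acid phosphatase read-out: substrate in 0.1 M NaOAc pH 5.5 with 0.1% Triton X-100, 15 min at 37 °C, stopped with NaOH, A405. IC50 is the mean of 4–16 determinations.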

HCT-116 [2] = experiment: Cytotoxicity against human HCT116 cells after 72 hrs by phosphatase assay; format: functional, cell-based; details: HCT-116, 72 h
Method in brief: as §1, with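 “A405.” for “A405. IC50 is the mean of 4–16 determinations.”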

Tubulin (Sus scrofa) = Tubulin (Sus scrofa) (UniProt P02554+P02550); experiment: Displacement of [3H]-vinblastine from pig tubulin at 7.2 x 10^-5 M after 60 mins; format: protein assay
Method in brief: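 Purified porcine tubulin (100 µL tubulin solution diluted with 850 µL general tubulin buffer) preincubated with 25 µL of 7.2 × 10⁻⁵ M ³H-vinblastine, 15 min at 37 °C. Then 25 µL of 7.2 × 10⁻⁵ M unlabeled test alkaloid added, incubation continued 60 min. Displacement of bound ³H-vinblastine measured by a previously described procedure.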

HCT-116 [3] = experiment: Ratio of vinblastine IC50 to compound IC50 for human HCT116 cells; format: functional
Method in brief: (§2)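 Both IC50 values come from the 72 h acid phosphatase (A405) proliferation assay: six concentrations over 0–1,000 or 0–10,000 nM, with each value the mean of 4–16 determinations.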

HCT-116 [4] = experiment: Ratio of IC50 for vinblastine-resistant human HCT116/VM46 cells to IC50 for human HCT116 cells; format: functional
Method in brief: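 Ratio of IC50 in HCT116/VM46 to IC50 in HCT116. Both IC50 values come from the 72 h phosphatase (A405) growth inhibition assay: six concentrations up to 1,000 or 10,000 nM, run in duplicate, averaging 4–16 determinations each.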

HCT-116/VM46 [5] = experiment: Ratio of vinblastine IC50 to compound IC50 for vinblastine-resistant human HCT116/VM46 cells; format: functional; method in brief: as §2

Chain of Tubulin (Sus scrofa) (P02550 whole entry, looked up): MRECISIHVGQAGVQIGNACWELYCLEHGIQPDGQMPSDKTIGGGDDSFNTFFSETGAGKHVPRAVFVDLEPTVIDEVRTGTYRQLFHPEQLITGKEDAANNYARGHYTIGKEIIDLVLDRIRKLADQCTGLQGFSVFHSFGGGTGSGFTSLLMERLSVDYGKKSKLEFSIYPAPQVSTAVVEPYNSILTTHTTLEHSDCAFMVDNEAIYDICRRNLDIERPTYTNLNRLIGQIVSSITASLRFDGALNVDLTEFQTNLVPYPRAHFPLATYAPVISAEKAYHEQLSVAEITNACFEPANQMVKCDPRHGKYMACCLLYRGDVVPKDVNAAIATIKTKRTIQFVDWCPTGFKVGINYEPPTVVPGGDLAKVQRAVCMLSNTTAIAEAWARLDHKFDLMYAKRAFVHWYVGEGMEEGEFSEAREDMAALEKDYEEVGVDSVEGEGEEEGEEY
Chain of Tubulin (Sus scrofa) (P02554 whole entry, looked up): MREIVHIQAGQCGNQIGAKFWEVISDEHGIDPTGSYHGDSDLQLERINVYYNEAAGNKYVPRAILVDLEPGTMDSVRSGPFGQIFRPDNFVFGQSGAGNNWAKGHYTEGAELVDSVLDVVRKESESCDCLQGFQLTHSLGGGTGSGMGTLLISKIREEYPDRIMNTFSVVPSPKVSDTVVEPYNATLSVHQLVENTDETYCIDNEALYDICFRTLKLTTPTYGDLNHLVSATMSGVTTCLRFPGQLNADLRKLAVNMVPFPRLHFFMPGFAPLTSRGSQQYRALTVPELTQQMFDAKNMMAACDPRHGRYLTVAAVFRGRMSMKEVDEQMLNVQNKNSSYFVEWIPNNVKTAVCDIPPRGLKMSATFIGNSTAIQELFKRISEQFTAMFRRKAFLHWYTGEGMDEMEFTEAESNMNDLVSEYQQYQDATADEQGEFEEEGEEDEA

Row | Structure (SMILES) | IC50 (HCT-116/VM46 [1]) [nM] | IC50 (HCT-116 [2]) [nM] | inhibition (Tubulin (Sus scrofa)) [%] | Ratio IC50 (HCT-116 [3]) | Ratio IC50 (HCT-116 [4]) | Ratio IC50 (HCT-116/VM46 [5])
1 | CC[C@]1(NC(=O)Nc2ccc(-c3ccccc3)cc2)C[C@H]2CN(CCc3c([nH]c4ccccc34)[C@@](C(=O)OC)(c3cc4c(cc3OC)N(C)[C@H]3[C@@](O)(C(=O)OC)[C@H](OC(C)=O)[C@]5(CC)C=CCN6CC[C@]43[C@@H]65)C2)C1 | 470 | 6.9 | 48.5 | – | – | –
2 | CCNC(=O)N[C@@]1(CC)C[C@H]2CN(CCc3c([nH]c4ccccc34)[C@@](C(=O)OC)(c3cc4c(cc3OC)N(C)[C@H]3[C@@](O)(C(=O)OC)[C@H](OC(C)=O)[C@]5(CC)C=CCN6CC[C@]43[C@@H]65)C2)C1 | 90 | 0.73 | – | 10 | – | –
3 | CC[C@]1(NC(=O)N(C)C)C[C@H]2CN(CCc3c([nH]c4ccccc34)[C@@](C(=O)OC)(c3cc4c(cc3OC)N(C)[C@H]3[C@@](O)(C(=O)OC)[C@H](OC(C)=O)[C@]5(CC)C=CCN6CC[C@]43[C@@H]65)C2)C1 | 80 | 2.8 | 45.1 | – | 10 | –
4 | CC[C@]1(O)C[C@H]2CN(CCc3c([nH]c4ccc(F)cc34)[C@@](C(=O)OC)(c3cc4c(cc3OC)N(C)[C@H]3[C@@](O)(C(=O)OC)[C@H](OC(C)=O)[C@]5(CC)C=CCN6CC[C@]43[C@@H]65)C2)C1 | – | – | – | 8 | – | –
5 | CC[C@]1(NC(=O)NC)C[C@H]2CN(CCc3c([nH]c4ccccc34)[C@@](C(=O)OC)(c3cc4c(cc3OC)N(C)[C@H]3[C@@](O)(C(=O)OC)[C@H](OC(C)=O)[C@]5(CC)C=CCN6CC[C@]43[C@@H]65)C2)C1 | 530 | 0.82 | – | 10 | – | –
6 | CC[C@]1(NC(=O)NC2CC2)C[C@H]2CN(CCc3c([nH]c4ccccc34)[C@@](C(=O)OC)(c3cc4c(cc3OC)N(C)[C@H]3[C@@](O)(C(=O)OC)[C@H](OC(C)=O)[C@]5(CC)C=CCN6CC[C@]43[C@@H]65)C2)C1 | 85 | 0.73 | – | 10 | – | –
7 | CC[C@]1(NC(=O)NC(C)C)C[C@H]2CN(CCc3c([nH]c4ccccc34)[C@@](C(=O)OC)(c3cc4c(cc3OC)N(C)[C@H]3[C@@](O)(C(=O)OC)[C@H](OC(C)=O)[C@]5(CC)C=CCN6CC[C@]43[C@@H]65)C2)C1 | 530 | 5.7 | – | 10 | – | –
8 | CC[C@]1(NC(=O)Nc2ccccc2OC)C[C@H]2CN(CCc3c([nH]c4ccccc34)[C@@](C(=O)OC)(c3cc4c(cc3OC)N(C)[C@H]3[C@@](O)(C(=O)OC)[C@H](OC(C)=O)[C@]5(CC)C=CCN6CC[C@]43[C@@H]65)C2)C1 | 65 | 0.77 | – | 10 | – | –
9 | CC[C@]1(NC(=O)Nc2cccc(OC)c2)C[C@H]2CN(CCc3c([nH]c4ccccc34)[C@@](C(=O)OC)(c3cc4c(cc3OC)N(C)[C@H]3[C@@](O)(C(=O)OC)[C@H](OC(C)=O)[C@]5(CC)C=CCN6CC[C@]43[C@@H]65)C2)C1 | 80 | 0.77 | – | 10 | – | –
10 | CCNC(=O)N[C@@]1(CC)C[C@H]2CN(CCc3c([nH]c4ccc(F)cc34)[C@@](C(=O)OC)(c3cc4c(cc3OC)N(C)[C@H]3[C@@](O)(C(=O)OC)[C@H](OC(C)=O)[C@]5(CC)C=CCN6CC[C@]43[C@@H]65)C2)C1 | 70 | 0.62 | – | 10 | – | 10
11 | CCCNC(=O)N[C@@]1(CC)C[C@H]2CN(CCc3c([nH]c4ccccc34)[C@@](C(=O)OC)(c3cc4c(cc3OC)N(C)[C@H]3[C@@](O)(C(=O)OC)[C@H](OC(C)=O)[C@]5(CC)C=CCN6CC[C@]43[C@@H]65)C2)C1 | 220 | 2.7 | – | 10 | – | –
12 | CC[C@]1(NC(=O)N2CCCCC2)C[C@H]2CN(CCc3c([nH]c4ccccc34)[C@@](C(=O)OC)(c3cc4c(cc3OC)N(C)[C@H]3[C@@](O)(C(=O)OC)[C@H](OC(C)=O)[C@]5(CC)C=CCN6CC[C@]43[C@@H]65)C2)C1 | 50 | 3.9 | – | – | 10 | –
13 | CC[C@]1(NC(=O)Nc2ccc(C)cc2)C[C@H]2CN(CCc3c([nH]c4ccccc34)[C@@](C(=O)OC)(c3cc4c(cc3OC)N(C)[C@H]3[C@@](O)(C(=O)OC)[C@H](OC(C)=O)[C@]5(CC)C=CCN6CC[C@]43[C@@H]65)C2)C1 | 330 | 4.8 | – | – | – | –
14 | CC[C@]1(NC(=O)NCc2ccco2)C[C@H]2CN(CCc3c([nH]c4ccccc34)[C@@](C(=O)OC)(c3cc4c(cc3OC)N(C)[C@H]3[C@@](O)(C(=O)OC)[C@H](OC(C)=O)[C@]5(CC)C=CCN6CC[C@]43[C@@H]65)C2)C1 | 530 | 5.1 | – | – | – | –
15 | CC[C@]1(NC(=S)NC2CCCCC2)C[C@H]2CN(CCc3c([nH]c4ccccc34)[C@@](C(=O)OC)(c3cc4c(cc3OC)N(C)[C@H]3[C@@](O)(C(=O)OC)[C@H](OC(C)=O)[C@]5(CC)C=CCN6CC[C@]43[C@@H]65)C2)C1 | 520 | 20 | – | – | 26 | –
16 | CC[C@]12C=CCN3CC[C@@]4(c5cc([C@@]6(C(=O)OC)C[C@@H]7CN(CCc8c6[nH]c6ccccc86)C[C@@](CC)(N(C)C)C7)c(OC)cc5N(C)[C@H]4[C@@](O)(C(=O)OC)[C@@H]1OC(C)=O)[C@@H]32 | > 10000 | 980 | – | – | – | –
